Columns and labels:
Format in all cases: functional
[1] = system: Rattus norvegicus; test: Conditioned avoidance response in rats after oral administration
Method in brief: (§1)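 Wistar rats (120-130 g) trained in a shuttle box to cross on a 5-s buzzer; failure within 1 s after the buzzer gave a mild shock. Only well-conditioned animals were used, in groups of five, dosed orally 1 h 50 min before testing. After 10-min habituation they were tested for 20 min. Blockade = shocks received as % of stimuli; EDmin reported.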

[2] = system: Rattus norvegicus; test: Compound was tested for the presence of catalepsy (CAT) in rats after oral administration; ip administration
[3] = system: Mus musculus; test: Tested for the apomorphine climbing behavior in mice after oral administration
Method in brief: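 Female TO mice (20-25 g), groups of eight, dosed orally with compound or vehicle, then habituated 60 min in wire-mesh cylinders. Apomorphine 2.5 mg/kg sc given; from 10 min later, climbing scored 0-4 (paws on cage) at 5-min intervals for 20 min.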

[4] = system: Rattus norvegicus; test: Compound was tested for the Conditioned avoidance response (CAR) in rats after oral administration; ip administration
[5] = system: Rattus norvegicus; test: Percent change in serum prolactin in adult male Dawley rats after intraperitoneal administration.
Method in brief: (§2)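 Adult male Sprague-Dawley rats, groups of 10, given compound in 0.5% lactic acid or vehicle ip 2 h before decapitation. Trunk blood clotted at 4 °C and centrifuged. Serum prolactin measured by NIAMDD radioimmunoassay kit against rat prolactin reference NIAMDD-RP-1. Result expressed as % change from controls run in the same experiment. Means compared by Student's test.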

[6] = system: Rattus norvegicus; test: Tested for the amphetamine induced stereotyped behavior in rats after oral administration
Method in brief: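 Wistar rats, groups of eight, given d-amphetamine sulfate 10 mg/kg ip 1 h after test compound. Stereotypy scored 1-8 at eight time points up to 4 h, and the group mean taken at each time. EDmin = lowest dose reducing stereotypy by more than 25% versus amphetamine-treated controls.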

[7] = system: Rattus norvegicus; test: Tested for the presence of catalepsy(CAT) in rats after oral administration
Method in brief: (§3)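 Wistar rats (180-190 g), groups of eight, compound given orally in distilled water or 0.5% carboxymethyl cellulose. Front paws placed on a 1.5 cm rod 7 cm high at 0.5, 1, 1.5, 2, 3, 4 and 5 h; time held recorded up to 20 min and scored 0-5. Maximum score per animal summed (group maximum 40); EDmin = lowest dose exceeding a threshold score.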

[8] = organism: Rattus norvegicus; test: Compound was tested for the Conditioned avoidance response (CAR) in rats; method in brief: as §1
[9] = system: Rattus norvegicus; test: % change in serum prolactin in adult male Dawley rats after intraperitoneal administration.; method in brief: as §2
[10] = system: Rattus norvegicus; test: Compound was tested for the presence of catalepsy (CAT) in rats after oral administration; method in brief: as §3
[11] = organism: Rattus norvegicus; test: Compound was tested for the % change in serum prolactin in adult male Dawley rats.(not significant); method in brief: as §2

With `C[C@@H]1C[C@@H]2c3cccc4[nH]cc(c34)C[C@H]2N(C)C1` the EDmin [1] was >40 mg/kg.
`CSc1[nH]c2cc(O)cc3c2c1C[C@@H]1[C@@H]3C=C(C)CN1C` gave an EDmin [2] of 25 mg/kg, an EDmin [3] of 25 mg/kg and an EDmin [4] of 25 mg/kg. The Change [5] was -50%.
In the case of `CSc1[nH]c2cccc3c2c1C[C@@H]1[C@@H]3C[C@@H](C)CN1C`, the EDmin [6] was 5 mg/kg, the EDmin [3] was 40 mg/kg and the EDmin [1] was 5 mg/kg. For the same compound, the EDmin [7] was 20 mg/kg and the Change [5] was 570%.
`CCSc1[nH]c2cccc3c2c1C[C@@H]1[C@@H]3C=C(C)CN1C` was tested, and the EDmin [3] was >100 mg/kg, the EDmin [1] was 25 mg/kg and the EDmin [7] was 40 mg/kg. The Change [5] was 67%.
With `CSc1[nH]c2cccc3c2c1C[C@@H]1[C@@H]3C=C(CO)CN1C` the EDmin [2] was 12.5 mg/kg, the EDmin [3] was >25 mg/kg and the EDmin [4] was 6 mg/kg. It also gave a Change [5] of 481%.
For `CSc1[nH]c2cccc3c2c1C[C@@H]1[C@@H]3C[C@H](C)CN1C`, the EDmin [3] was >25 mg/kg, the EDmin [1] was 40 mg/kg and the Change [5] was 63%.
`CCN1CC(C)=C[C@@H]2c3cccc4[nH]c(SC)c(c34)C[C@H]21` was tested, and the EDmin [3] was 100 mg/kg, the EDmin [1] was 25 mg/kg and the Change [5] was -65%.
For `CC1=C[C@@H]2c3cccc4[nH]c(Sc5ccccc5)c(c34)C[C@H]2N(C)C1`, the EDmin [6] was 20 mg/kg, the EDmin [3] was 25 mg/kg and the EDmin [1] was 2.5 mg/kg. The EDmin [7] was 10 mg/kg and the Change [5] was 141%.
In the case of `CCCSc1[nH]c2cccc3c2c1C[C@@H]1[C@@H]3C[C@@H](C)CN1C`, the EDmin [1] was >50 mg/kg and the Change [5] was 76%.
In the case of `CC1=C[C@@H]2c3cccc4[nH]c([S+](C)[O-])c(c34)C[C@H]2N(C)C1` (stereo partly specified), the EDmin [3] was >100 mg/kg, the EDmin [1] was >50 mg/kg and the Change [5] was 98%.
With `CC1=C[C@@H]2c3cccc4[nH]c(SC(C)C)c(c34)C[C@H]2N(C)C1` the EDmin [6] was 10 mg/kg, the EDmin [1] was 10 mg/kg and the EDmin [8] was 2.5 mg/kg. The Change [5] was 132%.
With `CCCCCCSc1[nH]c2cccc3c2c1C[C@@H]1[C@@H]3C=C(C)CN1C` the EDmin [3] was >100 mg/kg, the EDmin [1] was 50 mg/kg and the Change [5] was -4%.
With `CC1=C[C@@H]2c3cccc4[nH]c(Sc5ccc(Cl)cc5)c(c34)C[C@H]2N(C)C1` the EDmin [3] was >100 mg/kg and the EDmin [1] was 100 mg/kg.
With `CC1=C[C@@H]2c3cccc4[nH]c(S(C)(=O)=O)c(c34)C[C@H]2N(C)C1` the EDmin [3] was >100 mg/kg, the EDmin [1] was >50 mg/kg and the Change [9] was 30%.
For `CCCN1CC(C)=C[C@@H]2c3cccc4[nH]c(SC)c(c34)C[C@H]21`, the EDmin [3] was >50 mg/kg and the Change [5] was -74%.
For `COc1ccc(Sc2[nH]c3cccc4c3c2C[C@@H]2[C@@H]4C=C(C)CN2C)cc1`, the EDmin [3] was >100 mg/kg, the EDmin [1] was >80 mg/kg and the Change [9] was 31%.
`C[C@H]1C[C@@H]2c3cccc4[nH]cc(c34)C[C@H]2N(C)C1` was tested, and the EDmin [1] was >50 mg/kg.
`CCCSc1[nH]c2cccc3c2c1C[C@@H]1[C@@H]3C=C(C)CN1C` was tested, and the EDmin [3] was >50 mg/kg.
For `C[C@H]1C[C@@H]2c3cccc4[nH]c(Sc5ccccc5)c(c34)C[C@H]2N(C)C1`, the EDmin [3] was >50 mg/kg, the EDmin [1] was >50 mg/kg and the Change [5] was 15%.
`CSc1c2c3c(cccc3n1CO)[C@H]1C=C(C)CN(C)[C@@H]1C2` was tested, and the EDmin [3] was >100 mg/kg, the EDmin [1] was 20 mg/kg and the Change [5] was 91%. It also gave an EDmin [10] of 80 mg/kg.
With `CSc1[nH]c2cccc3c2c1C[C@H]1NCC(C)=C[C@H]31` the EDmin [3] was 50 mg/kg, the EDmin [1] was >50 mg/kg and the Change [9] was 24%.
In the case of `CSc1[nH]c2cccc3c2c1C[C@@H]1[C@@H]3C=C(C)CN1C`, the EDmin [6] was 5 mg/kg, the EDmin [3] was 50 mg/kg and the EDmin [1] was 2.5 mg/kg. For the same compound, the EDmin [7] was 10 mg/kg and the Change [5] was 532%.
With `CCCN1C[C@H](C)C[C@@H]2c3cccc4[nH]c(SC)c(c34)C[C@H]21` the EDmin [1] was >50 mg/kg.
`CSc1c2c3c(cccc3n1C)[C@H]1C=C(C)CN(C)[C@@H]1C2` was tested, and the EDmin [3] was 100 mg/kg, the EDmin [1] was 100 mg/kg and the Change [11] was -23%.
In the case of `CC1=C[C@@H]2c3cccc4[nH]c(SCc5ccccc5)c(c34)C[C@H]2N(C)C1`, the EDmin [3] was 100 mg/kg, the EDmin [1] was 25 mg/kg and the EDmin [7] was 80 mg/kg. The Change [9] was -9%.
`C[C@@H]1C[C@@H]2c3cccc4[nH]c(Sc5ccccc5)c(c34)C[C@H]2N(C)C1` was tested, and the EDmin [6] was 20 mg/kg, the EDmin [1] was 20 mg/kg and the EDmin [8] was 10 mg/kg. The Change [5] was 106%.
`CN(C)CCCN1c2ccccc2Sc2ccc(Cl)cc21` [CHLORPROMAZINE] was tested, and the EDmin [1] was 10 mg/kg and the EDmin [10] was 10 mg/kg.
`CN1CCN(C2=Nc3cc(Cl)ccc3Nc3ccccc32)CC1` [CLOZAPINE] was tested, and the EDmin [6] was 40 mg/kg, the EDmin [3] was 20 mg/kg and the EDmin [1] was 30 mg/kg. The Change [5] was 1.6% and the EDmin [10] was 80 mg/kg.
Work on `O=C(CCCN1CCC(O)(c2ccc(Cl)cc2)CC1)c1ccc(F)cc1` [HALOPERIDOL] yielded an EDmin [3] of 1 mg/kg, an EDmin [1] of 0.5 mg/kg and a Change [5] of 1413%. For the same compound, the EDmin [10] was 0.5 mg/kg.

— ChEMBL document CHEMBL1126632, “Synthesis and dopamine antagonist activity of 2-thioether derivatives of the ergoline ring system” (J Med Chem, 1993)
